# Measured values as given in ChEMBL document CHEMBL3877273, “Synthesis and evaluation of N-substituted 2-amino-4,5-diarylpyrimidines as selective adenosine A1 receptor antagonists” (Eur J Med Chem, 2017).
# Experiments:
# Adenosine receptor A1 [1] = target: T1, Adenosine receptor A1 (Homo sapiens, UniProt P30542); experiment: Displacement of [3H]DPCPX from recombinant human adenosine A1 receptor expressed in CHO cell membranes after 1 hr by beta scintillation counting method
# T1 sequence (P30542 whole entry): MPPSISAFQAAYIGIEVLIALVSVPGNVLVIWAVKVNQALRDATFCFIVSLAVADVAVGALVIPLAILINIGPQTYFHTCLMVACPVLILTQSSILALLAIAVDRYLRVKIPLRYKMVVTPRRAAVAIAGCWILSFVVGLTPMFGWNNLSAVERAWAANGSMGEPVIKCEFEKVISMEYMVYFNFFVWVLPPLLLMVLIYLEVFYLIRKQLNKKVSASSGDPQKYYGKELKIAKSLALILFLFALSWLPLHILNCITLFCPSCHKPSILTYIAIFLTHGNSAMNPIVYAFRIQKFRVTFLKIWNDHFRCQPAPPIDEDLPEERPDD
# Adenosine receptor A2a [2] = target: T2, Adenosine receptor A2a (Homo sapiens, UniProt P29274); experiment: Displacement of [3H]ZM241385 from recombinant human adenosine A2A receptor expressed in HEK293 cell membranes at 1 uM after 2 hrs by beta scintillation counting method relative to control
# How it was run: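 Single-concentration screen on membranes from HEK293 cells stably expressing human A2A receptor. Test ligand at 1 µM, measured against specific [3H]ZM241385 binding and given as % displacement. Two independent experiments (n = 2), each value reported.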
# Adenosine receptor A1 [3] = target: T1, Adenosine receptor A1; experiment: Inverse agonist activity at recombinant human adenosine A1 receptor expressed in CHO cell membranes assessed as […] of [35S]GTPgammaS binding preincubated for 30 mins followed by [35S]GTPgammaS addition measured after 90 mins by beta scintillation counting method; type: functional
# [4] = target: T3, Adenosine receptor A3 (Homo sapiens) (UniProt P0DMS8); experiment: Displacement of [3H]PSB11 from recombinant human adenosine A3 receptor expressed in CHO cell membranes at 1 uM after 1 hr by […] method relative to control
# T3 sequence (whole entry): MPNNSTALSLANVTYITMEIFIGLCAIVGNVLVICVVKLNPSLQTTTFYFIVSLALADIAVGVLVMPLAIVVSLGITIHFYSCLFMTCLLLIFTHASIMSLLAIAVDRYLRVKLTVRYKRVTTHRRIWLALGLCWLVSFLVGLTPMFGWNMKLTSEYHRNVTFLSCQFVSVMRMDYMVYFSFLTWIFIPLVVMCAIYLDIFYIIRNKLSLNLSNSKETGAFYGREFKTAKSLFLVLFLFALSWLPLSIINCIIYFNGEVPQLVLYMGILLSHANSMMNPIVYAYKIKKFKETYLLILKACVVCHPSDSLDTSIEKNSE
# [5] = target: T4, Adenosine receptor A2b (Homo sapiens) (UniProt P29275); experiment: Displacement of [3H]PSB603 from recombinant human adenosine A2B receptor expressed in CHO cell membranes at 1 uM after 1 hr by beta scintillation counting method relative to control
# T4 sequence (whole entry): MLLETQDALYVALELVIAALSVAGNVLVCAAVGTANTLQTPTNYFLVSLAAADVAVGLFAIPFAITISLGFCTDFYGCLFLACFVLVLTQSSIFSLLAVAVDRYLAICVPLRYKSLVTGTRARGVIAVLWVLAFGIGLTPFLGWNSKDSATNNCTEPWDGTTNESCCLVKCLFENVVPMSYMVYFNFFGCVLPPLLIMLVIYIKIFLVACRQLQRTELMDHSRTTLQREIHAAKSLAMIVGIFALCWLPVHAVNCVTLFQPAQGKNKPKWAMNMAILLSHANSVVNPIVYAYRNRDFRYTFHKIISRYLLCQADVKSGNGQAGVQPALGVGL
# Adenosine receptor A2a [6] = target: T2, Adenosine receptor A2a; experiment: Displacement of [3H]ZM241385 from recombinant human adenosine A2A receptor expressed in HEK293 cell membranes after 2 hrs by beta scintillation counting method
# How it was run: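 Membranes from HEK293 cells stably expressing human A2A receptor were used in radioligand competition with [3H]ZM241385. Ki was reported as mean ± SEM, n = 3.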
# Adenosine receptor A2b = target: T5, Adenosine receptor A2b (Homo sapiens, UniProt P29275); experiment: Displacement of [3H]PSB603 from recombinant human adenosine A2B receptor expressed in CHO cell membranes after 1 hr by beta scintillation counting method
# T5 sequence (P29275 whole entry): T4 sequence (whole entry)
# T2 sequence (P29274 whole entry): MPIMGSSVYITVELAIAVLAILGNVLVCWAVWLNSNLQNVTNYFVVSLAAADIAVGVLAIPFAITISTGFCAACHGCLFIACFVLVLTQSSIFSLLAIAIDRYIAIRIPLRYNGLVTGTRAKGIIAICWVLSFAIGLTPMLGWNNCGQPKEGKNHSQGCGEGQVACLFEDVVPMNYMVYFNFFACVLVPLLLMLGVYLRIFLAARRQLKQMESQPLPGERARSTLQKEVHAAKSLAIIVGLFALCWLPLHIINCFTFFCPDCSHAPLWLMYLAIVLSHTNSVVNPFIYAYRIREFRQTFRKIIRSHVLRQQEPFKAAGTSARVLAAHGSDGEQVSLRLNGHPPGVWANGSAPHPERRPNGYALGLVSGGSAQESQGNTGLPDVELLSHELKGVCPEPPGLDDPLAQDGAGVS
Structure (SMILES),Ki (Adenosine receptor A1 [1]),Ki (Adenosine receptor A2a [6]),further results
O[C@H]1CC[C@H](Nc2ncc(-c3cccc(Cl)c3)c(-c3ccccc3)n2)CC1,0.03 µM,–,inhibition (Adenosine receptor A2a [2]): 1.4%; EC50 (Adenosine receptor A1 [3]): 0.278 µM; inhibition [4]: 3%; inhibition [5]: 27%
CCCC(=O)Nc1ncc(-c2cccc(Cl)c2)c(-c2ccccc2)n1,0.106 µM,–,–
Clc1cccc(-c2cnc(NC3CCCC3)nc2-c2ccccc2)c1,0.094 µM,–,inhibition (Adenosine receptor A2a [2]): 23%
COc1ccc(-c2cnc(N)nc2-c2ccccc2)cc1Cl,0.03 to 0.095 µM,0.251 µM,–
Nc1ncc(-c2ccc(Cl)c(Cl)c2)c(-c2ccccc2)n1,0.038 µM,–,inhibition (Adenosine receptor A2a [2]): 41%
Nc1ncc(-c2ccnc(C3CC3)c2)c(-c2ccccc2)n1,0.00176 µM,0.036 µM,–
Oc1ccc(-c2cnc(N[C@H]3CC[C@H](O)CC3)nc2-c2ccccc2)cc1Cl,–,0.0072 µM,–
O[C@H]1CC[C@H](Nc2ncc(-c3ccc4ccccc4c3)c(-c3ccccc3)n2)CC1,–,–,EC50 (Adenosine receptor A1 [3]): 0.166 µM; IC50 (Adenosine receptor A2b): 1 µM; inhibition [4]: 9%; inhibition [5]: 48%
Nc1ncc(-c2cccc(C(F)(F)F)c2)c(-c2ccccc2)n1,0.014 µM,0.098 µM,–
Nc1ncc(-c2ccc3ccccc3c2)c(-c2ccccc2)n1,0.018 µM,0.129 µM,–
Cc1cccc(-c2cnc(N)nc2-c2ccccc2)c1,0.205 µM,–,–
COc1ccc(-c2cnc(N)nc2-c2ccccc2)cc1OC,0.104 µM,–,–
Nc1ncc(-c2ccc(O)c(O)c2)c(-c2ccccc2)n1,0.012 µM,0.0047 µM,–
OCCCCNc1ncc(-c2cccc(Cl)c2)c(-c2ccccc2)n1,0.13 µM,–,inhibition (Adenosine receptor A2a [2]): 13%
Nc1ncc(-c2ccncc2)c(-c2ccccc2)n1,0.017 µM,0.108 µM,–
COc1cccc(-c2cnc(N)nc2-c2ccccc2)c1,0.054 µM,0.154 µM,–
Nc1ncc(-c2ccc(O)c(Cl)c2)c(-c2ccccc2)n1,0.00046 µM,0.0013 µM,–
O[C@H]1CC[C@H](Nc2ncc(-c3ccnc(C4CC4)c3)c(-c3ccccc3)n2)CC1,0.00106 µM,0.065 µM,–
Nc1ncc(-c2ccc(F)cc2)c(-c2ccccc2)n1,0.16 µM,–,–
Nc1ncc(-c2ccc(O)cc2)c(-c2ccccc2)n1,0.0014 µM,0.0013 µM,–
Nc1ncc(-c2cccc(O)c2)c(-c2ccccc2)n1,0.144 µM,–,–
Nc1ncc(-c2cccc(Cl)c2)c(-c2ccccc2)n1,0.055 µM,0.12 µM,–
OCCNc1ncc(-c2cccc(Cl)c2)c(-c2ccccc2)n1,0.18 µM,–,–
OCCCNc1ncc(-c2cccc(Cl)c2)c(-c2ccccc2)n1,0.059 µM,–,inhibition (Adenosine receptor A2a [2]): 9.5%
